According to ChEMBL document CHEMBL1132388, “A ureido-thioisobutyric acid (GW9578) is a subtype-selective PPARalpha agonist with potent lipid-lowering activity” (J Med Chem, 1999):

Tests used:
[1] = target: T1, Peroxisome proliferator-activated receptor delta (Mus musculus, UniProt P35396); assay: Compound was tested for its agonist activity against murine Peroxisome proliferator activated receptor delta-GAL4 chimeric receptor in transfected CV-1 cells; format: functional, cell-based
T1 sequence (P35396 whole entry): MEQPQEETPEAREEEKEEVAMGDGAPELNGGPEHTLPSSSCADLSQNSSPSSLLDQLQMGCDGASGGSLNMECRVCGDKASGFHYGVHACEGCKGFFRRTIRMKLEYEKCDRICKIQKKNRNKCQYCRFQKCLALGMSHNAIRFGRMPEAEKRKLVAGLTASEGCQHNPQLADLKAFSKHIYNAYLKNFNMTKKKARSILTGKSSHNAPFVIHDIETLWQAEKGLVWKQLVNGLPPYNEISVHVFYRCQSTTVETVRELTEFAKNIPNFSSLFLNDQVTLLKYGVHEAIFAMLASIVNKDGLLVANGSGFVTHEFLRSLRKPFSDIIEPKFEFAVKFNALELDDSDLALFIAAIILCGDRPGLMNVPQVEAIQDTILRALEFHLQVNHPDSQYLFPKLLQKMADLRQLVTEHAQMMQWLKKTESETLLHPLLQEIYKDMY

[2] = target: T2, Peroxisome proliferator-activated receptor gamma (Mus musculus, UniProt P37238); assay: Compound was tested for its agonist activity against murine Peroxisome proliferator activated receptor gamma-Gal4 chimeric receptor in transfected CV-1 cells; format: functional, cell-based
T2 sequence (P37238 whole entry): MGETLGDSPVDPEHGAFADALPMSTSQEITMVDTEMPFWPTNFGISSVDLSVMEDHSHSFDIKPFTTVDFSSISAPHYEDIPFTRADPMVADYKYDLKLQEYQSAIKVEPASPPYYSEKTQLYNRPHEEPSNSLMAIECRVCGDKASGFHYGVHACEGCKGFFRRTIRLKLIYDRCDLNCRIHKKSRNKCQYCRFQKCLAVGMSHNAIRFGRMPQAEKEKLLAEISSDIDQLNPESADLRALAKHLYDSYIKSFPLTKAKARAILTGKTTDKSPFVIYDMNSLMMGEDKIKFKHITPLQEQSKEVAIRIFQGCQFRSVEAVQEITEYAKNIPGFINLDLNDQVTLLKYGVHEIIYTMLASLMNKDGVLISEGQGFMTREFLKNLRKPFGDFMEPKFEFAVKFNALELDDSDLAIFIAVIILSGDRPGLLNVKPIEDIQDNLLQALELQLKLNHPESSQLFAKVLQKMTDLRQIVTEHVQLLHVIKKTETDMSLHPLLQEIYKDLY

[3] = species on record: Rattus norvegicus; assay: Minimum effective dose producing a 40-60% decrease in serum TLDL cholesterol in rats relative to vehicle -treated controls; format: functional; settings: read-out: MED
[4] = target: T3, Peroxisome proliferator-activated receptor gamma (Homo sapiens, UniProt P37231)
T3 sequence (P37231 whole entry): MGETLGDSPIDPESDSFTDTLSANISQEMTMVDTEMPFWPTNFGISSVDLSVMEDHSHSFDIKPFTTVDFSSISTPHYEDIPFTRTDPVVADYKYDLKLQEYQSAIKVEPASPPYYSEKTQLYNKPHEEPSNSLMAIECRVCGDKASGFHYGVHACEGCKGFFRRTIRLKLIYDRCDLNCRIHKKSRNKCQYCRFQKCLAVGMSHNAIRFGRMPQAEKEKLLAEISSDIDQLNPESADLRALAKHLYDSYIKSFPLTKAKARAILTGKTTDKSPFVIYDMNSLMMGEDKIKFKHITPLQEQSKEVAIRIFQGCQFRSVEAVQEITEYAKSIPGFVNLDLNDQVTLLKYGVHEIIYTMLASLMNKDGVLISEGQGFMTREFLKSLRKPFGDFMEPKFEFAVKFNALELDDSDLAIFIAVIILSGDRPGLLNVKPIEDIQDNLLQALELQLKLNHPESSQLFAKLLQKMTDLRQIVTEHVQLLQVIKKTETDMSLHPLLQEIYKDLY

[5] = target: T4, Peroxisome proliferator-activated receptor alpha (Mus musculus, UniProt P23204); assay: Compound was tested for its agonist activity against murine Peroxisome proliferator activated receptor alpha-Gal4 chimeric receptor transfected CV-1 cells; format: functional, cell-based
T4 sequence (P23204 whole entry): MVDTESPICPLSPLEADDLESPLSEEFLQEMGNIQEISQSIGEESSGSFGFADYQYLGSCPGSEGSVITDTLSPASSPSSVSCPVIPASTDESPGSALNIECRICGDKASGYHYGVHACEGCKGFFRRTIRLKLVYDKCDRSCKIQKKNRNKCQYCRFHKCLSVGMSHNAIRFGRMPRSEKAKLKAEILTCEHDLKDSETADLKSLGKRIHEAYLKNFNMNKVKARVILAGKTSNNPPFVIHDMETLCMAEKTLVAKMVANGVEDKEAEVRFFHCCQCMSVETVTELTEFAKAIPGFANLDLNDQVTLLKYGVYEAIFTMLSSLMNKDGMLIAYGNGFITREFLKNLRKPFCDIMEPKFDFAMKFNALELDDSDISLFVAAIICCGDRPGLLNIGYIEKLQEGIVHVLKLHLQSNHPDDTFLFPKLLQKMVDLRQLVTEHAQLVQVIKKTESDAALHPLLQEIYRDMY
Method in brief: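 PPAR-GAL4 chimeric receptor transiently transfected into CV-1 cells; reporter activity read after compound exposure, with concentrations tested up to 300 µM.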

[6] = target: T5, Peroxisome proliferator-activated receptor delta (Homo sapiens, UniProt Q03181); assay: Compound was tested for agonist activity on human Peroxisome proliferator activated receptor delta-GAL4 chimeric receptor in transfected CV-1 cells; format: functional, cell-based
T5 sequence (Q03181 whole entry): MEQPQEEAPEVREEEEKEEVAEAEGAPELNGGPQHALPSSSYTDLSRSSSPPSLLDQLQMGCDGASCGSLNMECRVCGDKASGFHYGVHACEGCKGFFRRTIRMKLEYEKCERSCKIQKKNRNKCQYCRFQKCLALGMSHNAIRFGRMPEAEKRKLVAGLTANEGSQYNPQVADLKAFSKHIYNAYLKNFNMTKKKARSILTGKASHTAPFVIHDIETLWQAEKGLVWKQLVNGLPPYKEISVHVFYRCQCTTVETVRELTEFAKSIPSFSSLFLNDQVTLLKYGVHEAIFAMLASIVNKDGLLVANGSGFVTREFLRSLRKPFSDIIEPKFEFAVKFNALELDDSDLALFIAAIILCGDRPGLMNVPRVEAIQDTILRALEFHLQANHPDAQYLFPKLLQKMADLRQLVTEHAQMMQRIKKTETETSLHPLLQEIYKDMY

[7] = target: T6, Peroxisome proliferator-activated receptor alpha (Homo sapiens, UniProt Q07869)
T6 sequence (Q07869 whole entry): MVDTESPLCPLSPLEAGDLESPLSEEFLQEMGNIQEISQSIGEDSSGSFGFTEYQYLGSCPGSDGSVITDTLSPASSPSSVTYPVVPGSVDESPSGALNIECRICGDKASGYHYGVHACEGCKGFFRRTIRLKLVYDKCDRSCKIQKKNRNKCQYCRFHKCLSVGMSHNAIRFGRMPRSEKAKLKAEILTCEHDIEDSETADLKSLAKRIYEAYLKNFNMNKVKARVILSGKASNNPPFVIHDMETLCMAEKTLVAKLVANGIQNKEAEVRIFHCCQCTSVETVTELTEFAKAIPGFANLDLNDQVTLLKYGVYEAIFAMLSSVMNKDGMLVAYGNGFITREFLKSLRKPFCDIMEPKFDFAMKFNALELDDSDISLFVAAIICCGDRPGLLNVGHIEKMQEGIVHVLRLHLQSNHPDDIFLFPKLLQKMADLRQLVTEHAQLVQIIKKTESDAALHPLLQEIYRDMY

[8] = target: T5, Peroxisome proliferator-activated receptor delta; assay: Compound was tested for agonist activity on human Peroxisome proliferator activated receptor delta-GAL4 chimeric receptor in transfected CV-1 cells; IA = Inactive; format: functional, cell-based
[9] = target: T1, Peroxisome proliferator-activated receptor delta; assay: Compound was tested for its agonist activity against murine Peroxisome proliferator activated receptor delta-GAL4 chimeric receptor in transfected CV-1 cells; IA = Inactive; format: functional, cell-based

SMILES	EC50 [1]	EC50 [2]	minimal effective dose [3]	EC50 [4]	EC50 [5]	EC50 [6]	EC50 [7]	EC50 [8]	EC50 [9]
CC(C)(Oc1ccc(CCN(C(=O)Nc2ccc(F)cc2F)C2CCCCCC2)cc1)C(=O)O	1.4 µM	0.012 µM	1 mg/kg	0.006 µM	0.12 µM	0.79 µM	–	–	–
CCCCCCCN(CCc1ccc(OC(C)(C)C(=O)O)cc1)C(=O)Nc1ccc(F)cc1F	3.2 µM	0.4 µM	0.1 mg/kg	0.2 µM	0.01 µM	–	0.79 µM	–	–
CC(C)(Oc1ccc(CCN(CCCCCC2CCCCC2)C(=O)Nc2ccc(F)cc2)cc1)C(=O)O	23 µM	1 µM	1 mg/kg	1.6 µM	0.053 µM	–	0.15 µM	–	–
CCCCCCCN(CCc1ccc(OC(C)(C)C(=O)O)cc1)C(=O)Nc1ccc(F)cc1	5.5 µM	0.87 µM	0.1 mg/kg	0.28 µM	0.033 µM	3.1 µM	0.41 µM	–	–
CC(C)(Oc1ccc(CCNC(=O)c2ccc(Cl)cc2)cc1)C(=O)O [BEZAFIBRATE]	110 µM	55 µM	50 mg/kg	60 µM	90 µM	20 µM	–	–	–
CC(C)(Oc1ccc(Cl)cc1)C(=O)O [CLOFIBRIC ACID]	–	> 300 µM	–	> 300 µM	50 µM	–	55 µM	Not Active	Not Active
CC(C)(Oc1ccc(C(=O)c2ccc(Cl)cc2)cc1)C(=O)O [FENOFIBRIC ACID]	–	250 µM	50 mg/kg	–	–	–	–	Not Active	Not Active
CCCCCCCN(CCc1ccc(SC(C)(C)C(=O)O)cc1)C(=O)Nc1ccc(F)cc1F [GSK-9578]	2.6 µM	1.5 µM	0.2 mg/kg	–	0.005 µM	1.4 µM	–	–	–
